In the library only some 4.6% were active in any assay of this set; here they are far more common.
OX1R antag-1: human HCRTR1 antagonism. inhibition, % at 5 µM. O43613. AID 434989. CHO/OX1R cells, Fluo-8 calcium fluorescence, orexin A. 330,000 compounds, 0.43% hits;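 active = inhibition above its plate's threshold, mean inhibition of all tested compounds on the plate plus 3 SD, cut at about 37% in these data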;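 also: 0% = orexin A challenge wells and 100% = SB-334867-A antagonist wells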
GPR7 antagonist: human neuropeptides B/W receptor 1 antagonism | P48145 | GPR7-expressing cells, fluorescence antagonist assay | inhibition, % at 4.4 µM | 290,000 compounds, 1.1% hits | AID 1861; in the data active = inhibition above about 16%, passing the limit was not always enough;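 also: cells stimulated with the agonist NPW; 0% = agonist with vehicle and 100% = vehicle without agonist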
Target sequence (P48145 whole entry, looked up): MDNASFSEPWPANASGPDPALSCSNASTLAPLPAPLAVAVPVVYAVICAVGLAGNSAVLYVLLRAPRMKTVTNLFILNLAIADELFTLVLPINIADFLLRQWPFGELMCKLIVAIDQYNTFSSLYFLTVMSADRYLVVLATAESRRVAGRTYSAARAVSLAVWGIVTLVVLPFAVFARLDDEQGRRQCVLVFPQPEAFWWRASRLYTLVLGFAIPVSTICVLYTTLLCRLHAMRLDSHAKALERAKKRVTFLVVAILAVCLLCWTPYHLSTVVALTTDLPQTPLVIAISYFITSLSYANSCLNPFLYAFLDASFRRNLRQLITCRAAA
TAAR1 ag: agonists of human TAAR1; 360,000 compounds, 0.99% hits; CHO RD-HGA16 TAAR1, Fluo-8 calcium fluorescence; vehicle wells 0%, saturating PEA agonist 100%; AID 624467; activation, % at 3 µM;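 active = activation above the mean activation of all test compounds in the run plus 3 SD, cut at about 38% in these data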
Target sequence (Q96RJ0 whole entry, looked up): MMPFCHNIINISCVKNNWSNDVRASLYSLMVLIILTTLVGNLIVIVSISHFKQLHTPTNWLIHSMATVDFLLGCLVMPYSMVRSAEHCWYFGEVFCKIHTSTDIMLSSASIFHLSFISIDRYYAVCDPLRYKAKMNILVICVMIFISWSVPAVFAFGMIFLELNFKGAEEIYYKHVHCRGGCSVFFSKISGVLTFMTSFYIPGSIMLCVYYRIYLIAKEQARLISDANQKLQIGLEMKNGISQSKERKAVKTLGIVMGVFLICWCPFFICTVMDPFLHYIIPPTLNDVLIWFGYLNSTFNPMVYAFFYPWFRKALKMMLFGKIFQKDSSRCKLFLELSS
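System: CHO-derived RD-HGA16 cells with stable Gα16 and human TAAR1 / Times: 17-24 h plating, Fluo-8 75 min 37 °C, 30 min RT / Technique: calcium-sensitive Fluo-8 signal, excitation 470-495, emission 515-575 nm / Measure: % activation relative to PEA EC100 response / Benchmarks: DMSO and PEA EC100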
OX1R antag-2: blocks the human orexin 1 receptor; OX1R-expressing cells, FRET antagonist read-out; inhibition, % at 6.6 µM; AID 485270; 330,000 compounds, 1.8% hits; in the data active = inhibition mostly above about 38%, no sharp cut-off; inactive = mostly below about 40%;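 also: 0% = agonist challenge alone and 100% = reference antagonist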
TAAR1 antag: human TAAR1 antagonism | AID 624466 | Q96RJ0 | CHO RD-HGA16 TAAR1, Fluo-8 calcium fluorescence, antagonist | inhibition, % at 3 µM | 360,000 compounds, 1.5% hits;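 active = inhibition above a per-plate cutoff, the mean inhibition of test compounds on that plate plus 3 SD, cut at about 49% in these data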;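 also: 0% = DMSO plus EC80 beta-PEA response and 100% = DMSO alone without agonist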
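Assay system: CHO-derived RD-HGA16 cells stably expressing human TAAR1 plus Gα16. Timing: 140 s kinetic read after compound, 140 s after agonist. Technique: kinetic Fluo-8 calcium fluorescence measurement. Measure: % inhibition of agonist calcium response.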
CHO parental Ca: counter-screen for OX1R antagonists: effect in parental CHO cells; 330,000 compounds, 0.63% hits; AID 463079; inhibition, % at 5.6 µM; parental CHO-K1, ATP-induced calcium, Fluo-8 fluorescence;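 active = inhibition above that plate's mean sample inhibition plus 3 SD, cut at about 26% in these data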;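 also: 0% = ATP-challenged DMSO wells and 100% = DMSO wells without ATP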
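Material: Parental CHO cells | Reagent: ATP | Compound dosing: Single nominal dose of 5.6 µM per compound | Detection: Intracellular calcium via Fluo-8 no-wash fluorescent dye | Read-out: % inhibition of ATP-induced calcium mobilization | Benchmarks: Low control ATP plus DMSO, high control DMSO only | Replicates: Singlicate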
* = called active by the depositor; . = no result given.

SMILES | OX1R antag-1 | GPR7 antagonist | TAAR1 ag | OX1R antag-2 | TAAR1 antag | CHO parental Ca
O=C(COC(=O)c1cc[n+]([O-])cc1)Nc1cc([N+](=O)[O-])ccc1Cl | -10 | . | 3 | 57* | -12 | -14
Cc1cc2c(nc1C)CCCN2S(=O)(=O)c1ccccc1 | . | . | 0 | . | -33 | .
CC[C@H](C)[C@@H](C(=O)NCCCCCCCCCCC(=O)N1CCN(C(=O)OC(C)(C)C)CC1)n1cc(CCCCCNC(=O)OC(C)(C)C)nn1 | 32 | . | 18 | 13 | 60* | 43*
CC(=O)c1ccc(OCC(=O)c2cc(C)n(-c3ccc4c(c3)OCO4)c2C)cc1 | 19 | -7 | 4 | 32 | 10 | 53*
CN=C1SC(CC(=O)NCCc2ccc(OC)c(OC)c2)C(=O)N1C (stereo not given) | 104* | 9 | 1 | 4 | -24 | 101*
O=C(N[C@H](C(=O)N1CCC[C@H]1C(=O)NCc1ccccc1)C1CCCCC1)c1ccccc1 | . | . | -2 | . | 10 | .
COc1ccc(NC(=O)COc2ccccc2)c(OC)c1 | -9 | 4 | 9 | 19 | 0 | -21
c1ccc(OCCNc2ccn3nc(-c4ccc(OCCN5CCOCC5)cc4)cc3n2)cc1 | . | . | 20 | . | 61* | .
COn1c(=O)c(-c2ccccc2)[n+]([O-])c2ccccc21 | -12 | 2 | 0 | 42* | -8 | -1
O=C(O)CSCCOc1ccc(OCCSCC(=O)O)cc1 | -6 | -8 | 2 | 9 | -10 | -1
COc1ccc(OC)c(NC(=O)CC2SC(=Nc3ccccc3)N(CCc3ccccn3)C2=O)c1 (stereo not given) | -25 | -3 | 4 | 22 | 11 | -11
COc1ccc(NS(=O)(=O)c2cccc(C(=O)NCC(c3ccco3)N3CCCC3)c2)cc1 (stereo not given) | -17 | . | 3 | 17 | 18 | -23
N#CC1=C(N)NC(SCc2ccc(F)cc2)=C(C#N)C12CCCCC2 | 41 | 5 | 29 | 66 | 54* | 27
Fc1ccccc1/C=C1\CCCC2=C1NC(=S)NC2c1ccccc1F (stereo not given) | -30 | -6 | 0 | 23 | -2 | -24
c1ccc(NCCC2OCC3(CO2)COC(CCNc2ccccc2)OC3)cc1 (stereo not given) | . | . | 2 | . | 3 | .
O=C(Nc1cccc(C(F)(F)F)c1)c1csc(-c2ccncc2)n1 | -53 | 2 | -1 | 26 | 16 | -23
CC(=O)NC(NC(=S)Nc1ccc(S(N)(=O)=O)cc1)C(Cl)(Cl)Cl (stereo not given) | -16 | -13 | -1 | 22 | -18 | 11
CCOc1cc(NC(=O)CC(C)C)c(OCC)cc1NC(=O)CCn1nnc2ccccc21 | -18 | -7 | 2 | 9 | 9 | -6
CCNc1nn2ccccc2c1/C=C(\C#N)C(=O)OCC | -30 | -8 | -1 | 16 | -6 | -21
O=C(CNC(=O)c1ccccc1)N/N=C/C=C/c1ccccc1 | -15 | -20 | 42* | 5 | 21 | 0
CCOC(=O)C1CCN(S(=O)(=O)c2c(C)[nH]c(C)c2C(=O)N2CCCCC2)CC1 | 1 | -10 | 0 | 2 | 0 | -7
O=C1NN=C2CCCCCC12 (stereo not given) | . | . | 2 | . | -7 | .
Nn1cnc2c(ncn2C2OC(CO)C(O)C2O)c1=O (stereo not given) | . | . | 1 | . | -9 | .
COCCNC(=S)N1C[C@H]2CON(C)[C@H]2C[C@H]1c1ccccc1Br | . | . | 2 | . | -25 | .
Cc1ccc(C)c(S(=O)(=O)N2CCCOC2CNC(=O)C(=O)NCCc2ccco2)c1 (stereo not given) | 8 | 0 | 2 | 63* | -4 | -24
SMILES | OX1R antag-1 | GPR7 antagonist | TAAR1 ag | OX1R antag-2 | TAAR1 antag | CHO parental Ca
Cc1cc(/C=N/n2cnnc2)c(C)n1-c1ccc(OCc2ccc(Cl)cc2)cc1 | 52* | 11 | 15 | 14 | 47 | 49*
CC(C)OC(=O)CSc1nnc(-c2ccc(Cl)cc2Cl)o1 | -21 | -10 | 4 | 16 | -7 | -14
CNC[C@@H]1OCc2cnnn2CCCC(=O)N([C@@H](C)CO)C[C@H]1C | . | . | 5 | . | -16 | .
COc1ccccc1C(=O)NCC[N+](C)(C)C | . | . | 1 | . | 2 | .
C/C(=N\NC(=O)c1ccccc1O)C1C(=O)c2ccccc2C1=O | -21 | 7 | 16 | 61* | 1 | -13
CCN(CC)C(c1ccc(C)cc1)c1nnnn1C1CCCCC1 (stereo not given) | -37 | -2 | -1 | 25 | 11 | 26*
Cn1nc(C(=O)OCC(=O)c2ccccc2)c2ccccc2c1=O | -17 | . | 5 | 4 | 20 | -25
CCCC(c1nnnn1C(C)(C)CC)N1CCN(C2CCCC2)CC1 (stereo not given) | -3 | 18* | 11 | 7 | -1 | -14
O=C(Nc1ccccc1F)C1CCCN(S(=O)(=O)c2cccc3cccnc23)C1 (stereo not given) | -25 | 7 | 5 | 35* | 17 | -33
COC(=O)[C@]12CCCCC=C1N(Cc1cccc3ccccc13)C(=O)[C@H](CC(=O)NCc1ccc(OC)c(OC)c1)C2 | . | . | 27 | . | 49* | .
CN(C)CCNC(=O)C(=O)NCC1OCCN1S(=O)(=O)c1cc(F)ccc1F (stereo not given) | -10 | -7 | 3 | -1 | -12 | -13
O=C(CN(c1ccccc1)S(=O)(=O)c1ccccc1)NCCSCc1ccco1 | -8 | -7 | 6 | 57* | 25 | -12
O=C(N/N=C/c1ccc([N+](=O)[O-])cc1)c1cccc(N2CCCC2=O)c1 | -18 | -10 | 1 | 76* | 0 | -12
CCc1ccc(OC(C)C(=O)Nc2ccc(S(=O)(=O)Nc3nccs3)cc2)cc1 (stereo not given) | 9 | 11 | 45* | 13 | 55* | 12
CCCCc1c(-c2cccc(Br)c2)ncn1CCc1ccccc1OC | . | . | 43* | . | 43 | .
NCCc1nnc(SCc2ccc(F)cc2)o1 | -9 | 2 | 7 | 18 | -1 | -5
C=CCn1c(=N)c(C(=O)NCCCOC)cc2c(=O)n3cc(C)ccc3nc21 | -10 | -6 | 4 | 58* | -2 | -10
CCOc1cc(/C=N/NC(=O)c2cccc([N+](=O)[O-])c2)ccc1OS(=O)(=O)c1ccccc1 | 0 | -6 | 2 | 17 | 52* | -6
CC(C)NC(=O)c1sc2nc3c(c(-c4cccs4)c2c1N)CN(C)CC3 | -25 | 2 | 1 | 60* | -23 | -5
Cc1[nH]c2ccccc2c1/C=N/NC(=O)c1cc(C(C)(C)C)[nH]n1 | -15 | -3 | 1 | 38* | 5 | -6
O=C(Nc1ccc2c(c1)OCO2)c1cnn2cccnc12 | 1 | 17* | 10 | -1 | -6 | -3
O=C(C[C@H]1C/C=C\C[C@H](NC(=O)OCC2c3ccccc3-c3ccccc32)C(=O)OC[C@H](Cc2ccccc2)NC1=O)N[C@H](CO)Cc1ccccc1 | -13 | . | 2 | 8 | -2 | -12
